Laboratory results from BindingDB's records for doi:10.1021/acs.jmedchem.9b02004 (University of Illinois At Chicago, 2020).

Target: T1, Acid ceramidase (Homo sapiens, UniProt Q13510)
T1 sequence (Q13510 whole entry): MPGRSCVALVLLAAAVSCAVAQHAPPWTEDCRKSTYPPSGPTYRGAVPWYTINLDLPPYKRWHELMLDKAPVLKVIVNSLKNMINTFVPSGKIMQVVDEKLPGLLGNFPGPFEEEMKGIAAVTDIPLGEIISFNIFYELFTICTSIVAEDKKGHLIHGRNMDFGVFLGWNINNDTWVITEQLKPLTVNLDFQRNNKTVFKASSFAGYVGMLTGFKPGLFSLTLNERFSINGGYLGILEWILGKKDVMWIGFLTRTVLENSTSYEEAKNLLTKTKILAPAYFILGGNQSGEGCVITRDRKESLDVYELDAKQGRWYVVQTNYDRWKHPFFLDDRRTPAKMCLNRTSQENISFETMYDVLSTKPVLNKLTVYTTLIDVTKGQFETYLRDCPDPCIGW
Test: Time-dependent inhibition of human acid ceramidase expressed in HEK293 cells using Rbm14-12 as substrate by fluorescence assay
Outline: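 hAC-enriched lysates with fluorogenic substrate Rbm 14-12; vehicle 1% DMSO; time-dependent inhibition analysed for ki/KI and ki; two independent experiments, each in two technical replicates.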

## CC(C)CNC(=O)n1c(=O)oc2cc(C3CCN(C)CC3)ccc21
  kinact: 0.0025 s⁻¹
